Data reported in ChEMBL document CHEMBL1122242, “Phenylenebis(oxy)bis[2,2-dimethylpentanoic acid]s: agents that elevate high-density lipoproteins” (1983).

Tests used:
Format in all cases: functional
[1] = tested on: Rattus norvegicus; experiment: Hypolipidemic effects (high-density lipoprotein (HDL) cholesterol) in male rats;Compound was screening orally at 50 mg/Kg
Procedure, shortened: (§1)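 Male rats, 10 per group, fed 7 days on chow with 10% fat (5.5% added peanut oil), 1.5% cholesterol and 0.1% cholic acid. Oral gavage on days 4-7 in 4% acacia, usually 50 mg/kg daily. Fasted overnight, killed day 8, atrial blood into EDTA. Plasma cholesterol, TG and HDL cholesterol (after MnCl2/heparin precipitation) by Autoanalyzer. % change vs controls, Student's t test.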

[2] = organism: Rattus norvegicus; experiment: Hypolipidemic effects(liver weight) in male rats; procedure, shortened: as §1
[3] = organism: Rattus norvegicus; experiment: Hypolipidemic effects(plasma TG) in male rats; procedure, shortened: as §1
[4] = organism: Rattus norvegicus; experiment: Hypolipidemic effects(plasma cholesterol) in male rats; procedure, shortened: as §1
[5] = tested on: Rattus norvegicus; experiment: Hypolipidemic effects (low-density lipoprotein (LDL) cholesterol) in male rats;Compound was screening orally at 50 mg/Kg; procedure, shortened: as §1
[6] = tested on: Rattus norvegicus; experiment: Hypolipidemic effects (high-density lipoprotein (HDL) cholesterol) in male rats; Compound was screening orally at 50 mg/Kg; procedure, shortened: as §1
[7] = organism: Rattus norvegicus; experiment: Hypolipidemic effects (low-density lipoprotein (LDL) cholesterol) in male rats; procedure, shortened: as §1
[8] = tested on: Rattus norvegicus; experiment: Hypolipidemic effects(plasma cholesterol) in male rats at 12.50 mg/kg; conditions: dose 12.5 mg/kg
Procedure, shortened: (§2)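 Head-to-head oral dosing at 12.5, 25 and 50 mg/kg daily […] in male rats kept on a high lipid diet, alongside gemfibrozil reference. Plasma lipid fractions and liver weight expressed as % change vs controls.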

[9] = tested on: Rattus norvegicus; experiment: Hypolipidemic effects(liver weight) in male rats at 25 mg/kg; procedure, shortened: as §2
[10] = tested on: Rattus norvegicus; experiment: Hypolipidemic effects as the ratio of (HDL/LDL) in male rats at dose 12.5 mg/kg.
Procedure, shortened: (§3)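 Male rats on a high lipid diet, dosed orally […] at 12.5, 25 or 50 mg/kg, with gemfibrozil reference. HDL/LDL (VLDL included) ratio from densitometry of polyacrylamide gel electrophoresis patterns of plasma. Expressed as % change vs controls.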

[11] = tested on: Rattus norvegicus; experiment: Hypolipidemic effects as the ratio of (HDL/LDL) in male rats at dose 25 mg/kg.; procedure, shortened: as §3
[12] = tested on: Rattus norvegicus; experiment: Hypolipidemic effects(plasma cholesterol) in male rats at 25 mg/kg; procedure, shortened: as §2
[13] = tested on: Rattus norvegicus; experiment: Hypolipidemic effects (high-density lipoprotein (HDL) cholesterol) in male rats at 12.50 mg/kg; conditions: dose 12.5 mg/kg; procedure, shortened: as §2
[14] = tested on: Rattus norvegicus; experiment: Hypolipidemic effects as the ratio of (HDL/LDL) in male rats at dose 50 mg/kg.; procedure, shortened: as §3
[15] = tested on: Rattus norvegicus; experiment: Hypolipidemic effects (Low-density lipoprotein (LDL) cholesterol) in male rats at 12.50 mg/kg; conditions: dose 12.5 mg/kg; procedure, shortened: as §2
[16] = tested on: Rattus norvegicus; experiment: Hypolipidemic effects(plasma TG) in male rats at 25 mg/kg; procedure, shortened: as §2
[17] = tested on: Rattus norvegicus; experiment: Hypolipidemic effects (high-density lipoprotein (HDL) cholesterol) in male rats at 25 mg/kg; procedure, shortened: as §2
[18] = tested on: Rattus norvegicus; experiment: Hypolipidemic effects(plasma TG) in male rats at 12.50 mg/kg; conditions: dose 12.5 mg/kg; procedure, shortened: as §2
[19] = tested on: Rattus norvegicus; experiment: Hypolipidemic effects(liver weight) in male rats at 12.50 mg/kg; conditions: dose 12.5 mg/kg; procedure, shortened: as §2
[20] = tested on: Rattus norvegicus; experiment: Hypolipidemic effects(plasma cholesterol) in male rats;Compound was screening orally at 50 mg/Kg; procedure, shortened: as §1
[21] = tested on: Rattus norvegicus; experiment: Hypolipidemic effects(plasma TG) in male rats;Compound was screening orally at 50 mg/Kg; procedure, shortened: as §1
[22] = tested on: Rattus norvegicus; experiment: Hypolipidemic effects (Low-density lipoprotein (LDL) cholesterol) in male rats at 25 mg/kg; procedure, shortened: as §2
[23] = tested on: Rattus norvegicus; experiment: Hypolipidemic effects (Low-density lipoprotein (LDL) cholesterol) in male rats at 50 mg/kg; Compound was screening orally at 50 mg/Kg; procedure, shortened: as §1
[24] = tested on: Rattus norvegicus; experiment: Hypolipidemic effects (high-density lipoprotein (HDL) cholesterol) in male rats at 50 mg/kg; Compound was screening orally at 50 mg/Kg; procedure, shortened: as §1
[25] = tested on: Rattus norvegicus; experiment: Hypolipidemic effects(plasma TG) in male rats at 50 mg/kg; procedure, shortened: as §2
[26] = tested on: Rattus norvegicus; experiment: Hypolipidemic effects(liver weight) in male rats at 50 mg/kg; procedure, shortened: as §2
[27] = tested on: Rattus norvegicus; experiment: Hypolipidemic effects(plasma cholesterol) in male rats at 50 mg/kg; procedure, shortened: as §2

Row | Compound | Change [1] [%] | Change [2] [%] | Change [3] [%] | Change [4] [%] | Change [5] [%] | Change [6] [%] | other results
1 | O=C(O)C1(CCCCOc2ccc(OCCCCC3(C(=O)O)CCC3)cc2)CCC1 | 55 | 0 | 0 | -23 | -32 | – | –
2 | COC(=O)C(C)(C)CCCOc1ccc(C=N/N=C(/N)S)c(OCCCC(C)(C)C(=O)OC)c1 | – | 38 | -50 | -60 | -83 | 280 | –
3 | CCCC(O)c1cc(OCCCC(C)(C)C(=O)O)ccc1OCCCC(C)(C)C(=O)O (stereo unspecified) | – | 37 | 0 | 61 | -45 | 1292 | –
4 | COC(=O)C(C)(C)CCCOc1cccc(OC)c1OCCCC(C)(C)C(=O)OC | 0 | 0 | 0 | 0 | – | – | Change [7]: 0%
5 | CC(C)(CCCOc1ccc(SCCCC(C)(C)C(=O)O)cc1)C(=O)O | – | 18 | – | – | – | 628 | Change [8]: -19%; Change [9]: 6%; Change [10]: 101%; Change [11]: 302%; Change [12]: -22%; Change [13]: 74%; Change [14]: 785%; Change [15]: -25%; Change [16]: 37%; Change [17]: 232%; Change [18]: 0%; Change [19]: 0%; Change [20]: -44%; Change [21]: -40%; Change [7]: -51%; Change [22]: -40%
6 | COC(=O)C(C)(C)CCCOc1ccc(OCCCC(C)(C)C(=O)OC)c(F)c1 | 347 | 41 | 0 | -30 | -65 | – | –
7 | CC(C)(Oc1cccc(OC(C)(C)C(=O)O)c1)C(=O)O | – | 0 | 0 | 0 | 0 | 0 | –
8 | COC(=O)C(C)(C)CCCOc1ccc(OCCCC(C)(C)C(=O)OC)c(C(=O)c2ccccc2)c1 | 421 | 11 | 43 | 0 | -42 | – | –
9 | COC(=O)C(C)(C)CCCOc1ccc(OCCCC(C)(C)C(=O)OC)c(C)c1 | – | – | – | – | – | – | Change [23]: -71%; Change [8]: -43%; Change [9]: 25%; Change [10]: 142%; Change [11]: 452%; Change [24]: 743%; Change [12]: -41%; Change [13]: 102%; Change [14]: 1009%; Change [15]: -54%; Change [25]: 62%; Change [16]: 0%; Change [26]: 38%; Change [27]: -37%; Change [17]: 269%; Change [18]: 0%; Change [19]: 13%; Change [22]: -65%
